These results are taken from ChEMBL document CHEMBL2417530, “Coumarin derivatives protect against ischemic brain injury in rats” (Eur J Med Chem, 2013).

For orientation: AUC means concentration integrated over time. Low readings indicate low exposure, high ones high exposure. A word on the Vd: it is a proportionality between amount in the body and measured concentration, not a real space. A low value points to little distribution into tissue. What is called Cmax is the highest concentration seen after dosing.

Data set [1] can be described thus: AUC in Sprague-Dawley rat cortex at 2 x 10^-5 mol/kg, iv by LC-MS analysis. Format: ADME, organism-based. Particulars: 2e-05 mol/kg. The gist of the method:
(§1)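 Male Sprague-Dawley rats (260-280 g, n = 4) given a single iv dose of 6 mg/kg. Blood was taken from the jugular vein into heparin tubes under ether, and plasma was spun out and stored at -70 °C. After saline perfusion, cortex was homogenized in 2 volumes of water. Samples were precipitated with acetonitrile with internal standard added and quantified by LC-MS against a weighted linear calibration.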

In data set [2] the test system is Rattus norvegicus. Description: Anti-ischemia activity in Sprague-Dawley rat transient middle cerebral artery occlusion model assessed as upregulation of Bcl-2 protein expression in hippocampus at 1.5 to 6 mg/kg, iv measured 24 hrs post reperfusion by Western blot analysis relative to vehicle-treated control. It counts as functional, organism-based. The gist of the method:
(§2)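 Rats underwent 60 min intraluminal right MCA occlusion under chloral hydrate, then reperfusion, with iv saline or drug (1.5, 3.0, 6.0 mg/kg) at reperfusion. At 24 h they were saline-perfused and cortex and hippocampus lysed in RIPA buffer. Protein was BCA-normalized, run on SDS-PAGE and blotted for Bcl-2, Bax, cleaved caspase-3 and β-actin with ECL detection; n = 4.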
(A western blot detects proteins with antibodies after separation by electrophoresis.)

Data set [3] deals with Rattus norvegicus. Description: In vivo neuroprotective activity in iv dosed Sprague-Dawley rat transient middle cerebral artery occlusion model assessed as suppression of neuronal loss in cerebral cortex measured 24 hrs post reperfusion by nissl staining assay. It counts as functional, organism-based. In short, it runs like this: (§3)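 After 60 min transient MCAO with iv treatment at reperfusion, rats were perfused at 24 h with PBS, then 4% buffered paraformaldehyde. Brains were paraffin-embedded and coronal sections stained with 0.5% cresyl fast violet (Nissl). Cortex and hippocampus were examined at 200×.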

The subject of data set [4] is Rattus norvegicus. Description: In vivo neuroprotective activity in Sprague-Dawley rat transient middle cerebral artery occlusion model assessed as suppression of neuropathological changes at 1.5 to 6 mg/kg, iv measured 24 hrs post reperfusion by uranyl acetate/lead citrate staining-based transmission electron microscopic analysis. It counts as functional, organism-based. In short, it runs like this:
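Rats had 60 min MCAO with iv dosing (1.5-6.0 mg/kg) at reperfusion. At 24 h they were perfused with PBS, then acrolein in 2% paraformaldehyde. Tissue was postfixed in 2.5% glutaraldehyde for 2 h and 1% OsO4 for 2 h, dehydrated and Epon-embedded. Ultrathin sections were stained with uranyl acetate/lead citrate and examined by TEM at 12000×.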

The subject of data set [5] is Rattus norvegicus. Description: Anti-ischemia activity in Sprague-Dawley rat transient middle cerebral artery occlusion model assessed as inhibition of cleaved caspase-3 protein expression in cerebral cortex at 1.5 to 6 mg/kg, iv measured 24 hrs post reperfusion by Western blot analysis relative to vehicle-treated control. Format: functional, organism-based. In short, it runs like this: as §2

Data set [6] concerns Rattus norvegicus. The experiment in a line: In vivo neuroprotective activity in Sprague-Dawley rat transient middle cerebral artery occlusion model assessed as reduction of brain-water content at 1.5 to 6 mg/kg, iv measured 24 hrs post reperfusion. It counts as functional, organism-based. The gist of the method:
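Male SD rats (7 weeks, 260-280 g) had 60 min transient right MCA occlusion with a nylon filament, then reperfusion. Saline or drug (1.5, 3.0, 6.0 mg/kg) was injected iv at reperfusion. Animals without neurological deficit were replaced. At 24 h brains were oven-dried at 110 °C for 24 h, and water content was taken as (wet−dry)/wet; n = 12.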

Data set [7] in a line: Terminal half life in Sprague-Dawley rat plasma at 2 x 10^-5 mol/kg, iv by LC-MS analysis. It counts as ADME, organism-based. Particulars: 2e-05 mol/kg, read-out: beta t1/2. In short, it runs like this: as §1
Data set [8] concerns Rattus norvegicus. Description: In vivo neuroprotective activity in iv dosed Sprague-Dawley rat transient middle cerebral artery occlusion model assessed as suppression of neuronal loss in hippocampus measured 24 hrs post reperfusion by nissl staining assay. Format: functional, organism-based. In short, it runs like this: as §3
Data set [9] is described as follows: Volume of distribution in Sprague-Dawley rat cortex at 2 x 10^-5 mol/kg, iv by LC-MS analysis. Format: ADME, organism-based. Particulars: 2e-05 mol/kg. The gist of the method:
as §1

Data set [10] concerns Rattus norvegicus. Description: In vivo neuroprotective activity in Sprague-Dawley rat transient middle cerebral artery occlusion model assessed as suppression of neuronal loss in cerebral cortex at 1.5 to 6 mg/kg, iv measured 24 hrs post reperfusion by TUNEL assay. It counts as functional, organism-based. The gist of the method: (§4)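 Transient MCAO in rats (60 min occlusion), with iv treatment at 1.5, 3.0 or 6.0 mg/kg at reperfusion. At 24 h brains were perfusion-fixed in 4% paraformaldehyde and paraffin-embedded. Hippocampal or cortical sections were proteinase K-treated (20 µg/mL, 15 min, RT), given TdT reaction (37 °C, 1 h) and anti-digoxigenin-AP detection, and TUNEL-positive cells were examined at 200×.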

Data set [11] is described as follows: AUC in Sprague-Dawley rat plasma at 2 x 10^-5 mol/kg, iv by LC-MS analysis. Format: ADME, organism-based. Particulars: 2e-05 mol/kg. The gist of the method:
as §1

The subject of data set [12] is Rattus norvegicus. Description: In vivo neuroprotective activity in Sprague-Dawley rat transient middle cerebral artery occlusion model assessed as suppression of neuronal loss in hippocampus at 1.5 to 6 mg/kg, iv measured 24 hrs post reperfusion by TUNEL assay. Format: functional, organism-based. The gist of the method:
as §4

The nature of data set [13]: Cmax in Sprague-Dawley rat plasma at 2 x 10^-5 mol/kg, iv measured at 2 mins by LC-MS analysis. Particulars: 2e-05 mol/kg. Format: ADME, organism-based. The gist of the method:
as §1

In data set [14] the test system is Cortex. Description: Drug uptake in Sprague-Dawley rat cortex at 2 x 10^-5 mol/kg, iv measured at 60 mins by LC-MS analysis. Format: ADME, organism-based. Particulars: in vivo, 1 h. In short, it runs like this: as §1
Data set [15] relates to Rattus norvegicus. The experiment in a line: Anti-ischemia activity in Sprague-Dawley rat transient middle cerebral artery occlusion model assessed as upregulation of Bcl-2 protein expression in cerebral cortex at 1.5 to 6 mg/kg, iv measured 24 hrs post reperfusion by Western blot analysis relative to vehicle-treated control. It counts as functional, organism-based. The gist of the method:
as §2

In data set [16] the test system is Rattus norvegicus. The experiment in a line: Anti-ischemia activity in Sprague-Dawley rat transient middle cerebral artery occlusion model assessed as inhibition of Bax protein expression in hippocampus at 1.5 to 6 mg/kg, iv measured 24 hrs post reperfusion by Western blot analysis relative to vehicle-treated control. It counts as functional, organism-based. In short, it runs like this:
as §2

For data set [17], the system named is Rattus norvegicus. Description: Anti-ischemia activity in Sprague-Dawley rat transient middle cerebral artery occlusion model assessed as inhibition of cleaved caspase-3 protein expression in hippocampus at 1.5 to 6 mg/kg, iv measured 24 hrs post reperfusion by Western blot analysis relative to vehicle-treated control. It counts as functional, organism-based. In short, it runs like this: as §2

The subject of data set [18] is Rattus norvegicus. The experiment in a line: Anti-ischemia activity in Sprague-Dawley rat transient middle cerebral artery occlusion model assessed as inhibition of Bax protein expression in cerebral cortex at 1.5 to 6 mg/kg, iv measured 24 hrs post reperfusion by Western blot analysis relative to vehicle-treated control. It counts as functional, organism-based. In short, it runs like this: as §2

Data set [19] is described as follows: Cytotoxicity against rat PC12 cells assessed as cell proliferation at 10 uM by MTT assay relative to control. It counts as cell-based, PC-12. Particulars: read-out: Activity. In short, it runs like this: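 PC12 cells were grown in DMEM with 5% FBS, 5% horse serum and 2 mM glutamine at 37 °C, 5% CO2. They were seeded at 5×10^3 cells/well for 24 h, then exposed to 10 µM compound in full medium. Viability was read by MTT (5 mg/mL, 4 h) at 570 nm as % of control absorbance; n = 3.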
On the technique in general: Tetrazolium assays rely on reduction of a dye to a coloured formazan, in cell work by metabolically active cells.

Data set [20] is described as follows: Cmax in Sprague-Dawley rat cortex at 2 x 10^-5 mol/kg, iv measured at 2 mins by LC-MS analysis. It counts as ADME, organism-based. Particulars: 2e-05 mol/kg. The gist of the method:
as §1

Data set [21] deals with Cortex. The experiment in a line: Clearance in Sprague-Dawley rat cortex at 2 x 10^-5 mol/kg, iv by LC-MS analysis. Format: ADME, organism-based. Particulars: in vivo. In short, it runs like this:
as §1

Each structure is given as a SMILES string. Calls of active or inactive are those of the source. The calls are words filed in the database; no cut-off is given here.

`COc1cc(O)cc2oc(=O)c(N3CCN(C)CC3)c(C)c12`: the AUC in data set [1] was 42.4 ng·h/mL; in data set [11], 2870 ng·h/mL. Further, the result in data set [2], in data set [4], in data set [6], in data set [10], in data set [12] and in data set [15] was Active. Moreover, the Activity entry in data set [3] and in [8] was “Dose-dependent effect” in each case. Moreover, the inhibition result in data set [5], in data set [16], in data set [17] and in data set [18] was “Active” in each case. Moreover, the half-life in data set [7] worked out at 6.51 min. Also, in [9], the Vd amounted to 12.3 L. The figures for the Cmax in data set [13] and in data set [20] were 13300 ng/mL and 122 ng/mL, respectively. The Drug uptake result in data set [14] is “Not Active”. Further, the viability at 10 µM in data set [19] was 101%. This compound also had a CL in data set [21] of 0.558 L/min.
